H69AR growth 86K – blocks growth of human H69AR lung tumor cells; AID 598; 85,000 compounds, 6% hits; H69AR lung tumor viability, ATP luminescence, 72 h; active compounds read low; viability, % at 10 µM;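 active = viability at or below 40%; inactive = viability above 40%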;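 also: multidrug resistant small cell line overexpressing MRP-1 efflux transporter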
PTEN del growth – growth suppressors of cells with PTEN tumor suppressor deletion. HCT116 PTEN-null viability, CellTiter-Glo, 60 h; active compounds read low. viability, % at 10 µM. 140,000 compounds, 1.2% hits;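 active = viability at or below a set limit, 4 SD under the median of all tested compounds, cut at about 3.7% in these data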;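 also: PTEN knockout HCT116 line with beta catenin targeted HCT116 as companion control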
bCat KO growth – beta-catenin-lacking colon tumor cell growth suppression. HCT116 beta-catenin knockout viability, CellTiter-Glo, 60 h; active compounds read low. viability, % at 10 µM. 140,000 compounds, 1.5% hits;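 active = viability at or under a set limit, the compound median less 4 SD, cut at about 6% in these data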
Fibroblast inh – blocks proliferation of human lung fibroblasts; AID 719; LL 47 human lung fibroblast viability, ATP luminescence; active compounds read low; viability, % at 10 µM; 85,000 compounds, 1.1% hits;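 active = viability at or below 50% in the single dose screen; inactive = viability above 50%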;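 also: compound exposure lasted 72 h before the ATP readout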
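Assay system: human lung fibroblast line LL 47, low passage. Input: 1,150 fibroblasts seeded per well. Times: overnight cell rest, 72 h compound treatment at 37 °C. Evaluation: % viability of median cell-only signal. Technique: luminescent ATP detection, CellTiter-Glo. Control set: cell-only wells, no compound.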
HUVEC prolif 384 – blocks proliferation of human endothelial cells; HUVEC proliferation, CellTiter-Glo luminescence, 72 h; active compounds read low; viability, % at 10 µM (by protocol); 86,000 compounds, 1.1% hits;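 active = viability at or below 30%; inactive = viability above 30%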
Calb biofilm kill – kills Candida albicans biofilms. inhibition, % at 6 µM. AID 834. 85,000 compounds, 0.14% hits. C. albicans biofilm + clotrimazole, Alamar Blue;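 active = inhibition above 20%; inactive = inhibition below 20%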;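 also: preformed 24 hr biofilms exposed to compound for 48 hr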
Hits are given with their value; . = inactive; / = not tested or not shown. Shown is part of a subset that was picked to be rich in hits.

SMILES	H69AR growth 86K	PTEN del growth	bCat KO growth	Fibroblast inh	HUVEC prolif 384	Calb biofilm kill
N#CC1=C(N)N2C(=C(C#N)C1c1ccc(Br)cc1)Nc1ccccc12 (stereo not given)	/	2.2	1.9	/	/	/
Cc1nc2c(-c3ccccc3)c(C)nn2c(C)c1CCC(=O)O	.	.	.	.	.	.
CC1(C)CC(=O)C2=C(C1)OC(N)=C(C#N)C21C(=O)N(CN2CCOCC2)c2ccccc21 (stereo not given)	.	.	.	.	.	.
Cc1ccc(N2CCN(CC(=O)Nc3c(C(=O)C4CC4)oc4ccccc34)CC2)cc1	/	.	.	/	/	/
COC(=O)c1ccc(NC(C)C(=O)OC)c([N+](=O)[O-])c1 (stereo not given)	/	.	.	/	/	/
CC(=O)Nc1ccccc1O	.	.	.	.	.	.
O=C(/C=C/c1ccccc1F)c1cccc([N+](=O)[O-])c1	/	2.6	3.2	/	/	/
CCOC(=O)c1cnc(SCC(=O)Nc2ccc(NC(=O)CC)c(OC)c2)nc1N	.	.	.	.	.	.
Cc1ccc(C2NC(=O)NC(O)(C(F)(F)F)C2C(=O)c2cccs2)o1 (stereo not given)	.	.	.	.	17	.
CC(NC(=O)c1ccc([N+](=O)[O-])cc1[N+](=O)[O-])c1ccc(-c2ccccc2)cc1 (stereo not given)	/	.	.	/	/	/
COc1ccc(/C=N/n2cc(-c3ccccc3)nc2N)cc1	18.2	.	.	.	.	.
Cc1cc(C)c2nc(-c3ccccn3)cc(C(=O)Nc3cc(C)on3)c2c1	34	.	.	.	.	.
CC(C)CN1C(=S)SC(C)(C)C1n1oc(=O)n(-c2ccc(Cl)cc2)c1=O (stereo not given)	.	0.8	2.3	.	.	.
COc1ccc(CCC(=O)N2CCN(C3CCCCC3)CC2)cc1	.	.	.	17.0	.	.
Oc1ccc(Cl)cc1-c1cc(-c2cccc(Br)c2)n[nH]1	4.2	.	.	.	.	.
COC(=O)[C@@]1(Cc2ccccc2)[C@H]2c3cc(C(=O)N4CCCC4)n(Cc4ccsc4Br)c3C[C@H]2CN1C(=O)c1ccccc1	/	.	.	/	/	/
C=CCSC(=C(C#N)C#N)c1cc2c([nH]1)CCCC2	1.3	1.9	2.6	7.4	17	.
Cc1cc(NC(=O)COC(=O)c2ccc(NS(=O)(=O)c3ccc(C)c(C)c3)cc2)no1	.	.	.	.	.	.
CC(C)C1C(c2ccccc2)N(C)C(c2ccccc2)CC1(O)c1ccccc1 (stereo not given)	20	.	.	.	.	.
COc1cccc(NC(=O)CSc2nnc(-c3ccoc3C)n2-c2ccccc2)c1	.	.	.	.	.	.
CCc1ccccc1N(C(=O)CCC(=O)Nc1cc(C)on1)C(C(=O)NC1CCCC1)c1ccco1 (stereo not given)	.	/	/	.	.	.
COC(=O)Nc1ccc(S(=O)(=O)N2CCCCCC2)cc1	.	.	.	.	.	.
COc1ccc(C(=O)Nc2ccc(N3CCCC3)cc2)cc1	.	.	.	.	.	80.5
CCOc1cc(CNCCO)cc(Br)c1OCc1ccccc1Cl	/	1.4	1.2	/	/	/
COC(=O)c1c(NS(=O)(=O)c2cccs2)sc2c1CCCC2	.	.	.	.	.	.
SMILES	H69AR growth 86K	PTEN del growth	bCat KO growth	Fibroblast inh	HUVEC prolif 384	Calb biofilm kill
CC(Sc1nnc(-c2cccs2)n1Cc1ccccc1)C(=O)NCc1ccc2c(c1)OCO2 (stereo not given)	30	.	.	.	.	.
CN1C(=O)c2oc3ccc(Br)cc3c(=O)c2C1c1ccncc1 (stereo not given)	.	/	/	.	.	.
Cc1nn(-c2ccccc2)c(Cl)c1CN(C(=O)CCl)c1ccc(Cl)cc1	/	0.8	0.8	/	/	/
CO/N=C(/CS(=O)(=O)c1ccc(C)cc1)c1ccc(OC)cc1	36	.	.	.	.	.
CCOC(=O)C1Cc2cc3c(cc2C1=O)CC(C(=O)OCC)C3=O (stereo not given)	20	.	.	.	.	.
COC(=O)c1ccc(NC(=O)C(=O)N2CCN(C(=S)NCCc3ccccc3)CC2)cc1	/	.	.	/	/	/
N=c1c2c(ncn1Cc1ccco1)Oc1c(ccc3ccccc13)C2c1ccccc1 (stereo not given)	/	1.6	1.3	/	/	/
Cc1cccc(C)c1Nc1nnc(SCC(=O)c2ccc3c(c2)NC(=O)CO3)s1	/	.	.	/	/	/

Compound activity deposited in PubChem by several laboratories.
